This is an account of results in ChEMBL document CHEMBL4002602, “Design, Synthesis of Novel, Potent, Selective, Orally Bioavailable Adenosine A2A Receptor Antagonists and Their Biological Evaluation” (J Med Chem, 2017).

By Cmax is commonly meant the maximum level reached in the sampled fluid or tissue. As usually defined, the AUC(0-t) is the area under the concentration-time curve up to a stated or last time point. For orientation: IC50 means the concentration that inhibits the measured activity by half. High values mean weaker potency, low ones greater potency. By Ki is commonly meant a measure of affinity in units of concentration, obtained from inhibition or displacement. Low readings indicate higher affinity, high ones lower affinity. The term inhibition denotes the change of the read-out against control, counted positive when it falls. The low end stands for little suppression, the high end for strong suppression.

Series [1] can be described thus: Metabolic stability in rat hepatocytes assessed as parent compound remaining at 1 uM measured at 60 mins post dose by LC-MS/MS analysis. Format: ADME, cell-based, Hepatocyte. The note with it: read-out: Stability.
Series [2] in a line: Cmax in Wistar rat at 10 mg/kg administered via oral gavage by LC/MS/MS analysis. Particulars: in vivo. Format: ADME, organism-based. Details: dose 10 mg/kg, route oral. The gist of the method: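 Fasted male Wistar rats given 10 mg/kg PO as a suspension in 1% Tween 80, 0.5% w/v NaCMC. Serial plasma sampling (K2EDTA) at 0.25–24 h, acetonitrile precipitation, LC/MS/MS. Non-compartmental analysis per animal; bioavailability calculated against the 3 mg/kg IV group; mean of n=4.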

Series [3] in a line: AUC (0 to t) in Wistar rat at 10 mg/kg administered via oral gavage by LC/MS/MS analysis. The note with it: in vivo. The series is classed as ADME, organism-based. The gist of the method: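 Male Wistar rats (230 ± 15 g), fasted overnight with water available, given a single oral suspension in 1% Tween 80 and 0.5% NaCMC (1 mg/mL, 10 mL/kg). Serial blood sampling (n=3/time point) at 0.25–24 h into K2EDTA. Plasma proteins precipitated with acetonitrile, then LC/MS/MS. AUC0-t by non-compartmental analysis of individual animals.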

In series [4] the target is T1, Adenosine receptor A3 (Homo sapiens) (UniProt P0DMS8).
T1 sequence (whole entry): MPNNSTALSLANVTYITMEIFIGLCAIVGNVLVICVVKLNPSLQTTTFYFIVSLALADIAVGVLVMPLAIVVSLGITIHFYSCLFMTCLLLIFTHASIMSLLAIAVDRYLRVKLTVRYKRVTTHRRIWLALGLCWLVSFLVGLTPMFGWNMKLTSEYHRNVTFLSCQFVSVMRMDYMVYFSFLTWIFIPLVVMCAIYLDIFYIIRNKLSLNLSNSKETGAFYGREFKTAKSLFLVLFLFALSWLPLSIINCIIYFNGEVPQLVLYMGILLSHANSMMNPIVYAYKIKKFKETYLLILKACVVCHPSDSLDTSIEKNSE
Put plainly: Displacement of [3H]-HEMADO from human adenosine A3 receptor expressed in HEK293 cell membranes at 30 uM measured after 90 mins. In general terms: In a radioligand displacement assay an active substance lowers the binding of a labelled ligand.

The next series has as its target CYP3A (Homo sapiens, UniProt P08684+P20815+P24462+Q9HB55). Put plainly: Inhibition of CYP3A in human liver microsomes at 5 to 25 uM using testosterone as substrate preincubated for 5 mins with substrate followed by NADPH addition measured after 10 mins by LC-MS/MS analysis. The series is classed as ADME. Particulars: human liver microsomes, probe testosterone. (In general: Liver microsomes are vesicles of endoplasmic reticulum, rich in cytochrome P450 enzymes.)

The next series concerns the target T2, Adenosine receptor A1 (Homo sapiens, UniProt P30542).
T2 sequence (P30542 whole entry): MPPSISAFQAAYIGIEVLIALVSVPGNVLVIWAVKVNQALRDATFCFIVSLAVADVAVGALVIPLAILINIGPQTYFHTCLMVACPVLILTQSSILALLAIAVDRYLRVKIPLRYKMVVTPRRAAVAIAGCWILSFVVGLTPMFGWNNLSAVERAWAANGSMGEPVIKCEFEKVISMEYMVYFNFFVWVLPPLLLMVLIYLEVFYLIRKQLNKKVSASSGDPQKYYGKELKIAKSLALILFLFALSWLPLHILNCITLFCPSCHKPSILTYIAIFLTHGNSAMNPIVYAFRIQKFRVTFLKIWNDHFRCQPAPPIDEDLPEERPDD
As to the kind of experiment: Displacement of [3H]-DPCPX from human adenosine A1 receptor expressed in HEK293 cell membranes measured after 90 mins. The essentials:
(§1)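 Competition binding on membranes from HEK-293 cells overexpressing human A1, A2A, A2B or A3, washed with ADA. Radioligands: [3H]-DPCPX 1 nM (A1), [3H]ZM241385 1 nM (A2A), [3H]-MRS-1754 1.6 nM (A2B), [3H]-HEMADO 2 nM (A3). Buffer was 50 mM Tris with EDTA and ADA; MgCl2 10 mM for A2A/A3; A2B at pH 6.5 with 5 mM MgCl2. Incubation 90 min at room temperature, then filtration. Nonspecific binding defined by NECA 100 μM. Ki values: mean of two experiments, triplicate points.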

In a further series the target is CYP2C19 (Homo sapiens, UniProt P33261). As to the kind of experiment: Inhibition of CYP2C19 in human liver microsomes at 5 to 25 uM using (S)mephenytoin as substrate preincubated for 5 mins with substrate followed by NADPH addition measured after 40 mins by LC-MS/MS analysis. Format: ADME. Particulars: human liver microsomes, probe (S)-mephenytoin.
The next series has as its target Adenosine receptor A2a (Homo sapiens, UniProt P29274). As to the kind of experiment: Displacement of [3H]ZM241385 from human adenosine A2A receptor expressed in HEK293 cell membranes measured after 90 mins. The essentials: as §1
Another series deals with Rattus norvegicus. Put plainly: Clearance in Wistar rat at 3 mg/kg, iv by LC/MS/MS analysis relative to hepatic blood flow. Format: ADME, organism-based. Particulars: in vivo.
Another series addresses CYP2D6 (Homo sapiens, UniProt P10635). Put plainly: Inhibition of CYP2D6 in human liver microsomes at 5 to 25 uM using dextromethorphan as substrate preincubated for 5 mins with substrate followed by NADPH addition measured after 10 mins by LC-MS/MS analysis. Format: ADME. Particulars: human liver microsomes, probe dextromethorphan.
A further series concerns the target T3, Adenosine receptor A3 (Homo sapiens, UniProt P0DMS8).
T3 sequence (P0DMS8 whole entry): T1 sequence (whole entry)
Put plainly: Displacement of [3H]-HEMADO from human adenosine A3 receptor expressed in HEK293 cell membranes measured after 90 mins.

A further series concerns the target Cytochrome P450 2C9 (Homo sapiens, UniProt P11712). As to the kind of experiment: Inhibition of CYP2C9 in human liver microsomes at 5 to 25 uM using diclofenac as substrate preincubated for 5 mins with substrate followed by NADPH addition measured after 10 mins by LC-MS/MS analysis. The series is classed as ADME. Particulars: microsomes, 10 min, 25 µM.
Series [5] concerns the target T4, Adenosine receptor A1 (Homo sapiens) (UniProt P30542).
T4 sequence (whole entry): T2 sequence (P30542 whole entry)
Put plainly: Displacement of [3H]-DPCPX from human adenosine A1 receptor expressed in HEK293 cell membranes at 1 uM measured after 90 mins relative to control.

The target in the next series is T5, Cytochrome P450 1A2 (Homo sapiens, UniProt P05177).
T5 sequence (P05177 whole entry): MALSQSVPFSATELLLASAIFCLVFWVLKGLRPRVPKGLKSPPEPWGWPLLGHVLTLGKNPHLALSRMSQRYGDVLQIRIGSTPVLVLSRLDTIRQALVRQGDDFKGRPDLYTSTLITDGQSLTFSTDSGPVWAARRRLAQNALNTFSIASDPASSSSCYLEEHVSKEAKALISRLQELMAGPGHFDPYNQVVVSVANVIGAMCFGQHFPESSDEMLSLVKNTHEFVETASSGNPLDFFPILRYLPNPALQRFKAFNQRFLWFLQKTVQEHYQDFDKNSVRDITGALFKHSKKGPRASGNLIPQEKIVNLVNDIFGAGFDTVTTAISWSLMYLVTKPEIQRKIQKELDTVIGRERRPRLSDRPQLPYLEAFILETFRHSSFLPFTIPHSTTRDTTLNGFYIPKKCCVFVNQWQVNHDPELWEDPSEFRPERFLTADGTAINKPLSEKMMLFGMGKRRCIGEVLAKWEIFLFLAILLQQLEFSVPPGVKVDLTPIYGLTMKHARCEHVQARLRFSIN
As to the kind of experiment: Inhibition of CYP1A2 in human liver microsomes at 5 to 25 uM using phenacetin as substrate preincubated for 5 mins with substrate followed by NADPH addition measured after 10 mins by LC-MS/MS analysis. Format: ADME. Particulars: microsomes, 10 min, 25 µM.

Structures are written as SMILES. Active and inactive are the calls of the source. No cut-off for these calls is given here.

Sequence of Adenosine receptor A2a (P29274 whole entry): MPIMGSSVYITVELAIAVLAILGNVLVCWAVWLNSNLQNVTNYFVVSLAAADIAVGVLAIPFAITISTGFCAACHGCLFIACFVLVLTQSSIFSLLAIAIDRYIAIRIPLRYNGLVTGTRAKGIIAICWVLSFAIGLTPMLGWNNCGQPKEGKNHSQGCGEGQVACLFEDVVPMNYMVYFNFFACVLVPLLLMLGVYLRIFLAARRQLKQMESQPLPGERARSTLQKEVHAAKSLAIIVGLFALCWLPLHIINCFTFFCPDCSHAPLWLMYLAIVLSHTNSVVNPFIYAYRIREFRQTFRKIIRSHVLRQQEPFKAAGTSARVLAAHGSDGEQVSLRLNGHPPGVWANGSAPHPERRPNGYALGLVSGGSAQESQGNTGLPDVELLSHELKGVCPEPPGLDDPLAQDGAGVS
Sequence of Cytochrome P450 2C9 (P11712 whole entry): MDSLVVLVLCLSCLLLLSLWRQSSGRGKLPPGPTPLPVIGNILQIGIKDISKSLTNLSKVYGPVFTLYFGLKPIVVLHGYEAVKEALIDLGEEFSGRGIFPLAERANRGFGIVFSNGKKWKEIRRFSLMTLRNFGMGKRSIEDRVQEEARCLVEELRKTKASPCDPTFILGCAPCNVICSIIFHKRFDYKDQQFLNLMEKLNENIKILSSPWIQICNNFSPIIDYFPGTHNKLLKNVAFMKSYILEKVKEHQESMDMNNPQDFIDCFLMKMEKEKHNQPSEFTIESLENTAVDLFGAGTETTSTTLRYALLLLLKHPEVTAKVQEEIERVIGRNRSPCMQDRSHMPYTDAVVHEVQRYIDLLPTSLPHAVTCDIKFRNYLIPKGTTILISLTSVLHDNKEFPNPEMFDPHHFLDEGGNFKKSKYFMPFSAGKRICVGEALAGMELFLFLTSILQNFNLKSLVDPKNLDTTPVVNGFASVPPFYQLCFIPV
Sequence of CYP2C19 (P33261 whole entry): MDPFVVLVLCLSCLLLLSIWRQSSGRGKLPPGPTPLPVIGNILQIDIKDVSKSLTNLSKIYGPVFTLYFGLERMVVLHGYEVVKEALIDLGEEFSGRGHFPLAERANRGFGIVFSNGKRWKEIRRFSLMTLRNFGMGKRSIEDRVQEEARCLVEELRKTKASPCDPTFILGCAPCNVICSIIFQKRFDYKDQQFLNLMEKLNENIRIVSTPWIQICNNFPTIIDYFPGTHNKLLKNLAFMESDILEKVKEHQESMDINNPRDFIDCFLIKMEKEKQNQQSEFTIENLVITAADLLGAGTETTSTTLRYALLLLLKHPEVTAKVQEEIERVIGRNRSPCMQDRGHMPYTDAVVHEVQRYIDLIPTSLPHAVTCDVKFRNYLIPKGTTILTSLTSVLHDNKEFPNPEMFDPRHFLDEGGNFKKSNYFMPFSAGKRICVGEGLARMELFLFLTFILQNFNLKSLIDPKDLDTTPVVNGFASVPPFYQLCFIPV
Sequence of CYP2D6 (P10635 whole entry): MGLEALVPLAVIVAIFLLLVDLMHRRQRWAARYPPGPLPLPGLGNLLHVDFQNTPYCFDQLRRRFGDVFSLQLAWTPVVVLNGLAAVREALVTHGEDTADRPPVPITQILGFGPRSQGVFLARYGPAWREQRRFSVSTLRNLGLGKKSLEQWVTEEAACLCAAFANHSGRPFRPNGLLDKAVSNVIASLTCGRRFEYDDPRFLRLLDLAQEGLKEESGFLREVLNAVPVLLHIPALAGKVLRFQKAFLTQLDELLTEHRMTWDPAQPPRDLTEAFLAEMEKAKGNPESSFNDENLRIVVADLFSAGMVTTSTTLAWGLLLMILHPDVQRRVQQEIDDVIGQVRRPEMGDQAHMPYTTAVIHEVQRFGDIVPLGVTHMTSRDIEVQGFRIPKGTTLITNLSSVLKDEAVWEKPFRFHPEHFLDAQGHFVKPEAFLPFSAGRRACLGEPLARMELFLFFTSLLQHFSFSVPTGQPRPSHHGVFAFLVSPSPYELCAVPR

With `CCN(CC)C1CCC(C)(C(=O)Nc2nc3c(OC)ccc(N4CCOCC4)c3s2)CC1` (centres undefined), the remaining at 1 h, 1 µM in series [1] is 89%. This molecule yielded a Cmax in [2] of 2.02 µM. Further, the AUC(0-t) in series [3] turned out to be 5.5 µM·h. The result in [4] was inactive. Moreover, the IC50 at 10 min at CYP3A and against CYP2D6 was greater than 50 µM each time. Further, the Ki on Adenosine receptor A1 was determined as 1.2 µM; on Adenosine receptor A2a it was 0.0021 µM. Further, the IC50 at 40 min against CYP2C19 is greater than 50 µM. In the series on Rattus norvegicus, this molecule showed a clearance of 60 to 65%.
On to `COc1ccc(N2CCOCC2)c2sc(NC(=O)C3(C)CCC(C)(O)CC3)nc12` (centres undefined), for which the remaining at 1 h, 1 µM in series [1] is 88%. Besides, in series [2], the Cmax came out at 5.4 µM. In series [3], this molecule displayed an AUC(0-t) of 7.8 µM·h. Also, the result in series [4] was inactive. Besides, the concentration for half-maximal inhibition (IC50) at 10 min against CYP3A and against CYP2D6 was greater than 25 µM each time. Besides, the inhibitory constant (Ki) came out at 2.9 µM on Adenosine receptor A1 and 0.0086 µM on Adenosine receptor A2a. The IC50 at 40 min against CYP2C19 is greater than 25 µM. The same molecule showed a clearance in the series with Rattus norvegicus of 60 to 65%.
Regarding `COc1ccc(N2CCOCC2)c2sc(NC(=O)C(C)(C)Oc3ccc(F)cc3)nc12`, the figures for the Ki at Adenosine receptor A3, on Adenosine receptor A1 and at Adenosine receptor A2a were 5 µM, 5 µM and 0.013 µM, respectively. The molecule also registered a Cmax in series [2] of 0.19 µM. In addition, the “inhibition (INH)” value against Cytochrome P450 2C9 and on Cytochrome P450 1A2 was “Not Active” each time. The AUC(0-t) in series [3] amounted to 1.5 µM·h. In series [5], this molecule came in with an inhibition of 16%.
Consider `COc1ccc(N2CCOCC2)c2sc(NC(=O)C(C)(C)Oc3ccc(F)c(F)c3)nc12`, for which the Ki at Adenosine receptor A3 stood at 0.5 µM; at Adenosine receptor A1, 1.1 µM; on Adenosine receptor A2a, 0.0064 µM. Also, the Cmax in series [2] stood at 1.33 µM. For the same molecule, the “inhibition (INH)” value against Cytochrome P450 2C9 and on Cytochrome P450 1A2 was “Not Active” each time. Also, the exposure AUC(0-t) in [3] turned out to be 6.2 µM·h. In addition, the inhibition in series [5] came to 38%.
Regarding `COc1cnc(N2CCOCC2)c2sc(NC(=O)C(C)(C)Oc3ccc(F)cc3)nc12`, the Ki came out at 0.4 µM on Adenosine receptor A3, 0.5 µM on Adenosine receptor A1 and 0.0034 µM on Adenosine receptor A2a. For the same molecule, in [2], the Cmax came to 1.1 µM. In addition, the “inhibition (INH)” value on Cytochrome P450 2C9 and against Cytochrome P450 1A2 was “Not Active” throughout. Besides, the AUC(0-t) in [3] came to 12 µM·h. This molecule showed an inhibition in series [5] of 46%.
